Reference: ChEMBL document CHEMBL4354867, “Validation and Characterization of Five Distinct Novel Inhibitors of Human Cytomegalovirus” (J Med Chem, 2020)
Active and inactive are the calls of the source. No cut-off for these calls is given here.

Tests used:
[1] = test system: Human betaherpesvirus 5; assay: Antiviral activity against HCMV Towne infected in human HFF cells assessed as reduction in plaque formation treated with compound following viral infection and incubated for 8 to 10 days by crystal violet staining based assay; type: functional, organism-based; settings: Human betaherpesvirus 5, strain Towne
[2] = test system: Human betaherpesvirus 5; assay: Antiviral activity against HCMV Towne infected in human HFF cells assessed as reduction in plaque formation treated with compound following viral infection at MOI of 1 PFU/cell and measured at 10 days post-infection in presence of letermovir by crystal violet staining based assay; type: functional, organism-based; settings: Human betaherpesvirus 5, strain Towne, 240 h
[3] = test system: Human alphaherpesvirus 1; assay: Antiviral activity against HSV 1 infected in African green monkey Vero cells assessed as reduction in plaque formation incubated for 36 hrs by crystal violet staining based assay; type: functional, organism-based; settings: vero
Outline: (§1)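 Plaque reduction in Vero cells: virus adsorbed 60 min, then compound added in a carboxymethylcellulose overlay. Plaques counted after 36 h by crystal violet staining.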

[4] = test system: Human betaherpesvirus 5; assay: Antiviral activity against HCMV TB40 infected in human HFF cells assessed as reduction in plaque formation treated with compound following viral infection and incubated for 8 to 10 days by crystal violet staining based assay; type: functional, organism-based; settings: Human betaherpesvirus 5, TB40, HFF
[5] = test system: Human gammaherpesvirus 4; assay: Antiviral activity against EBV infected in human AKATA cells assessed as reduction in IgG-induced lytic virus replication measured at 48 hrs post-lytic induction by qRT-PCR analysis; type: functional, organism-based
[6] = test system: Human betaherpesvirus 5; assay: Antiviral activity against GCV-resistant HCMV Towne infected in human HFF cells assessed as reduction in plaque formation treated with compound following viral infection and incubated for 8 to 10 days by crystal violet staining based assay; type: functional, organism-based; settings: Human betaherpesvirus 5, strain Towne
[7] = test system: Human betaherpesvirus 5; assay: Inhibition of viral protein expression in HCMV Towne infected in human HFF cells assessed as reduction in IE2 expression at 1 to 10 uM treated with compound following viral infection at MOI of 1 PFU/cell measured at 72 hrs post infection by Western blot analysis; type: functional, organism-based; settings: strain Towne
Outline: (§2)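 HFFs infected with HCMV Towne (MOI 1), then treated with compound. Lysates taken at 72 hpi, equal protein loaded on 8–10% Tris-glycine SDS-PAGE and transferred to PVDF. Primary antibodies overnight at 4 °C, HRP secondary, chemiluminescent detection; β-actin as loading control.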

[8] = test system: Human betaherpesvirus 5; assay: Inhibition of viral protein expression in HCMV Towne infected in human HFF cells assessed as reduction in IE1 expression at 1 to 10 uM treated with compound following viral infection at MOI of 1 PFU/cell measured at 72 hrs post infection by Western blot analysis; type: functional, organism-based; settings: strain Towne; outline: as §2
[9] = test system: Human betaherpesvirus 5; assay: Antiviral activity against HCMV Towne infected in human HFF cells assessed as reduction in viral DNA yields in the supernatant at 3 uM treated with compound following viral infection at MOI of 0.1 PFU/cell by US17 real time PCR analysis; type: functional, organism-based; settings: strain Towne
Outline: (§3)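 At set time points supernatants were harvested and cells lysed for DNA. Cell-associated viral DNA and supernatant viral DNA quantified by real-time PCR targeting a 151-bp conserved US17 region.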

[10] = test system: Human betaherpesvirus 5; assay: Antiviral activity against pp28-luciferase expressing HCMV Towne infected in human HFF cells assessed as reduction in viral replication treated with compound immediately after viral infection at MOI of 1 PFU/cell followed by compound washout after 6 hrs and measured after 3 days by luciferase reporter gene assay; type: functional; settings: strain Towne
Outline: (§4)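 Time-of-addition in HFFs infected with HCMV Towne (MOI 1). Add-on: compound added at 0, 6, 24 or 48 hpi. Removal: compound added right after infection and washed out after 0, 6, 24 or 48 h. Luciferase read at 72 hpi.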

[11] = test system: Human betaherpesvirus 5; assay: Antiviral activity against pp28-luciferase harboring UL97 C607Y mutant expressing GCV-resistant HCMV Towne infected in human HFF cells assessed as reduction in viral replication at 0.5 to 3 uM treated with compound following viral infection at MOI of 0.1 PFU/cell and measured at 72 hrs post infection by luciferase reporter gene assay; type: functional, organism-based; settings: strain Towne
Outline: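 HFFs infected with GCV-resistant pp28-luciferase Towne (MOI 0.1), then treated with a compound dilution series. Luciferase, driven by the UL99 late promoter, read in cell lysates at 72 hpi. Data are mean ± SD of triplicates from a single experiment.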

[12] = test system: Human betaherpesvirus 5; assay: Antiviral activity against HCMV TB40 infected in human HFF cells assessed as reduction in plaque formation at 0.5 to 3 uM treated with compound following viral infection at […] measured after 8 days by crystal violet staining analysis; type: functional, organism-based
Outline: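 HFFs (2 × 10⁵/well) infected with HCMV TB40 at about 100 plaques/well for 90 min. Inoculum removed, then DMEM with 0.5% CMC, 4% FBS and compound added. Incubated at 37 °C; plaques stained with crystal violet and counted at 8 dpi. Experiment repeated three times; one representative shown.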

[13] = test system: Human alphaherpesvirus 2; assay: Antiviral activity against HSV 2 infected in African green monkey Vero cells assessed as reduction in plaque formation incubated for 36 hrs by crystal violet staining based assay; type: functional, organism-based; settings: vero; outline: as §1
[14] = Antiviral activity against Mouse Cytomegalovirus Smith (ATCC VR-1399) infected in mouse MEF cells assessed as reduction in plaque formation measured after 3 days by crystal violet staining based assay; type: functional, cell-based, Murine cytomegalovirus (strain Smith); settings: Murid betaherpesvirus 1, ATCC VR-1399, MEF, 72 h; read-out: EC50
Outline: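 Plaque reduction with MCMV Smith in mouse embryonic fibroblasts, with compound in a carboxymethylcellulose overlay. Assay ended at 3 days and plaques counted after crystal violet staining.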

[15] = test system: MEF; assay: Cytotoxicity against mouse MEF cells assessed as reduction in cell viability at >=10 uM incubated for 72 hrs or 8 to 10 days by MTT assay; type: cell-based
Outline: (§5)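 MTT assay on uninfected cells exposed to compound for 72 h or 8–10 days, matching the antiviral assay durations. MTT (5 mg/mL stock in PBS) added, then 2–3 h at 37 °C. Formazan absorbance read at 560 nm.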

[16] = test system: Human betaherpesvirus 5; assay: Antiviral activity against HCMV TB40 infected in human HFF cells assessed as reduction in plaque formation treated with compound following viral infection at MOI of 100 PFU/wells measured at 10 days post-infection in presence of GCV by crystal violet staining based assay; type: functional, organism-based; settings: Human betaherpesvirus 5, TB40, HFF, 240 h
Outline: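 HFFs were infected at about 100 plaques/well and adsorbed for 90 min. They were then overlaid with DMEM containing 0.5% carboxymethylcellulose, 4% FBS and drugs, and incubated at 37 °C. A dose-response of each drug alone gave its EC₅₀. Combinations started at twice each EC₅₀, followed by two-fold serial dilutions. Plaques were counted after crystal violet staining. The Bliss coefficient is observed over expected fold inhibition (>1 synergy, <1 antagonism, =1 additive).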

[17] = test system: Human betaherpesvirus 5; assay: Antiviral activity against HCMV Towne infected in human HFF cells assessed as reduction in viral DNA replication at 3 uM treated with compound following viral infection at MOI of 0.1 PFU/cell by US17 real time PCR analysis; type: functional, organism-based; settings: strain Towne; outline: as §3
[18] = test system: HFF; assay: Cytotoxicity against human HFF cells assessed as reduction in cell viability incubated for 72 hrs or 10 days by MTT assay; type: cell-based; outline: as §5
[19] = test system: Human betaherpesvirus 5; assay: Antiviral activity against pp28-luciferase expressing HCMV Towne infected in human HFF cells assessed as reduction in viral replication treated with compound at 24 hrs post viral infection at MOI of 1 PFU/cell and measured after 3 days by luciferase reporter gene assay; type: functional, organism-based; settings: strain Towne; outline: as §4

SMILES: CC(C)NC(=O)C1CCN(C(=O)c2cc3sccc3n2Cc2ccc(Cl)cc2)CC1
- EC50 [1]: 4.61 µM
- EC50 [2]: 3.19 µM
- EC50 [3]: Not Active
- EC50 [4]: 1.18 µM
- EC50 [5]: Not Active
- EC50 [6]: 1.4 µM
- inhibition [7]: Active
- inhibition [8]: Active
- Activity [9]: Active
- Activity [10]: Active
- Activity [11]: Active
- Activity [12]: Active
- EC50 [13]: Not Active
- EC50 [14]: 1 µM
- Activity [15]: Toxic
- EC50 [16]: 1.51 µM
- Activity [17]: Active
- CC50 [18]: > 200 µM
- Activity [19]: inactive
